Most compounds without a hit are left out; they make up all but 5.7% or so of the library.
Beta cell apopt: beta cell apoptosis inhibition. INS-1E cytokine-induced death, ATP luminescence, 48 h; percent of positive-control rescue, neutral wells zero. protection from apoptosis, % (test concentration not listed). 300,000 compounds, 0.8% hits. AID 435005;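 active = Every replicate reaches about 75%, or at least half do and their mean reaches it too, limit read from the data; inconclusive = At least half of replicates reach the limit but their mean does not; inactive = Under half of replicates reach the limit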;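 note: 0% = cytokine-treated negative control wells and 100% = positive control rescue; higher means more ATP so stronger rescue from cytokine killing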
Mdm2-MdmX inh: disrupts the human Mdm2-MdmX interaction | 330,000 compounds, 3% hits | O15151+Q00987 | inhibition, % at 8 µM | AID 485346 | SaOS-2 split-luciferase Mdm2/MdmX complementation, luminescence;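 active = inhibition of at least 50% at 8 µM in the primary screen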
Target sequence (O15151 whole entry, looked up): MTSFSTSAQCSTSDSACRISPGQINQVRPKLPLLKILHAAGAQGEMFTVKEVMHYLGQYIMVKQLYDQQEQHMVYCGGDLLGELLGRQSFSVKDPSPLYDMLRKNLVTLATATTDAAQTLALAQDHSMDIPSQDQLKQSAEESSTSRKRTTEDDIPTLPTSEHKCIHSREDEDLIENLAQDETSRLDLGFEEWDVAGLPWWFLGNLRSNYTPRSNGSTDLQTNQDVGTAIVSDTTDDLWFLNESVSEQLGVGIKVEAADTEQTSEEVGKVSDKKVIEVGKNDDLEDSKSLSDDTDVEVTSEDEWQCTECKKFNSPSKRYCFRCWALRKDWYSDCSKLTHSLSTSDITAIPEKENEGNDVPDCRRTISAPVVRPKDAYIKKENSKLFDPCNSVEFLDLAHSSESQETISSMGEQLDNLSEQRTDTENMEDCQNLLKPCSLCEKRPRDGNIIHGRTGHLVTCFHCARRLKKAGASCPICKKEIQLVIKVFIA
Target sequence (Q00987 whole entry, looked up): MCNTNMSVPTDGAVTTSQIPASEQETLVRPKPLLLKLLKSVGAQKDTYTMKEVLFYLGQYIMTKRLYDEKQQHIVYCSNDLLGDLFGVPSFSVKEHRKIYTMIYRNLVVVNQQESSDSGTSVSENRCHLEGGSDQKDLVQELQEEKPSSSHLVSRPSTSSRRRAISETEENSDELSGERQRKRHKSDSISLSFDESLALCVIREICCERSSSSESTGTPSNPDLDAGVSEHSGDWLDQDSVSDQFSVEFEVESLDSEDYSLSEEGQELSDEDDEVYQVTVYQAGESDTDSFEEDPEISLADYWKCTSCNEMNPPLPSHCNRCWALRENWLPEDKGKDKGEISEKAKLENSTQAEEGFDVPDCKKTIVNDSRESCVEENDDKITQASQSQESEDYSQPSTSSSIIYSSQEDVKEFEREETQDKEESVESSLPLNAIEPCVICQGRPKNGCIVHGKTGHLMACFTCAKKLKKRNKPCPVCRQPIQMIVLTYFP
CSC inhib: cancer stem cell inhibition; cancer stem cell-like cells viability, luminescence; inhibition, % at 7.5 µM; AID 2717; 300,000 compounds, 1.1% hits; in the data active = inhibition above about 75%; inconclusive = no clear call, values can overlap the other calls; tested in HMLE shEcad cells
SKKanGAS inh: blocks kanamycin growth of S. pyogenes SKKanGAS strain; BacTiter-Glo, 6 h; inhibition, % at 7.5 µM; 300,000 compounds, 1.3% hits; AID 1662;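 active = mean replicate score, as percent of positive control median, at least 50; inconclusive = mean below 50 but one replicate at or above 50; inactive = mean and every replicate below 50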;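 note: strain carries kanamycin resistance gene driven by streptokinase promoter and grows in 40 µg/ml kanamycin; loss of luminescence reflects streptokinase promoter inhibition or plain growth inhibition; 0% = median of DMSO wells and 100% = positive control at its reference dose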
Calb FLC: C. albicans growth modulation with fluconazole | C. albicans CaCi-2 (fluconazole-resistant clinical isolate) + fluconazole, Alamar Blue growth, 48 h | growth inhibition, % (test concentration not listed) | 300,000 compounds, 0.57% hits | AID 1979;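 active = growth inhibition above about 58% in most replicates, limit read from the data, passing the limit was not always enough; inconclusive = exactly half the replicates above a set limit; inactive = most replicates below a set limit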;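 note: all wells also contain fluconazole at 8 µg/ml as a sub-toxic cotreatment; 0% = median of DMSO wells and 100% = median of geldanamycin control wells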
T cruzi repl: T. cruzi replication inhibition. inhibition, % (test concentration not listed). T. cruzi beta-gal in NIH3T3, luminescence, 90 h. 300,000 compounds, 1.4% hits;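 active = mean inhibition across valid replicates above about 55%, limit read from the data; inconclusive = mean below that limit but half or more replicates reach it; inactive = mean below it, under half of replicates reach it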;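 note: signal also drops with host cell toxicity which is not excluded here; 0% = plate median of DMSO wells and 100% = zero luminescence signal; higher percent means less beta-gal luminescence so fewer parasites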
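compound dosing = single 50 nL compound addition per well in DMSO | material = NIH/3T3 host cells with β-galactosidase reporter T. cruzi | input = 5,000 host fibroblasts per well | timing = ≥90 h infection period, 3 h prior cell attachment | read-out basis = percent inhibition of parasite-derived β-gal signal | detection = GalScreen β-gal luminescence, detergent lysis, 60 min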
Mdm2 MdmX conf: human Mdm2/MdmX binding inhibition, confirmed; 10,000 compounds, 55% hits; luminescent assay; inhibition, % at 8 µM; AID 489028; shares compounds with Mdm2-MdmX inh; in the data active = inhibition above about 40%
FLuc counter: counter-screen for Mdm2/MdmX inhibitors: full-length luciferase | inhibition, % at 8 µM | 6,200 compounds, 77% hits | SaOS-2 full-length luciferase counterscreen, luminescence | AID 504607 | shares compounds with Mdm2-MdmX inh;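 active = mean inhibition at 8 µM reaching about 37%, which flags the compound as non-specific, limit read from the data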;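 note: p53-null SaOS-2 cells with luciferase driven by a doxycycline-inducible promoter; compound on cells about two nights before reading with doxycycline added after day one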
Active calls of the source: *; ? = inconclusive; . = not tested or not shown; ! = not active in a repeat.

SMILES	Beta cell apopt	Mdm2-MdmX inh	CSC inhib	SKKanGAS inh	Calb FLC	T cruzi repl	Mdm2 MdmX conf	FLuc counter
CCCOC(=O)c1c(-c2ccc(OC)cc2)oc2ccc(-c3ccc(OC)nc3)cc12	15.7	21.5	7.4	0.9	-11.6	2.0	.	.
CCN1CCN(Cc2ccc(NC(=O)c3ccc(C)c(/C=C/c4cnc(Nc5cc(N6CCNCC6)nc(C)n5)cn4)c3)cc2C(F)(F)F)CC1	5.3	87.7*	27.9	60.8*	-4.4	38.2	55.4*	36.8*
Cc1ccc2nc(NC(=O)CSc3nc(=O)n(CCN(C)C)c4c3CCCC4)sc2c1	-4.2	65.5*	-1.6	2.8	5.3	-0.8	49.0*	71.1*
CCN(CC)S(=O)(=O)c1ccc(-c2nnc(SCC(=O)N3CCc4ccccc43)o2)cc1	-11.4	74.7*	-6.0	3.4	-4.2	-0.3	-11.4	.
COc1ccc(C(CNC(=O)c2ccc(Cl)c(NC(=O)c3cccs3)c2)N2CCCC2)cc1 (stereo not given)	.	9.0	-3.3	-4.7	-1.3	8.2	.	.
Cc1nn(Cc2ccccc2Cl)c(C)c1C(=O)NCCN1C(=O)S/C(=C\c2ccccc2)C1=O	6.0	58.4*	29.5	3.2	11.9	7.6	7.2	.
COc1ccc2oc(C(=O)NC(C)c3ccccn3)c(C)c2c1 (stereo not given)	0.4	4.3	.	.	.	.	.	.
COC(=O)c1c(NC(=O)Cc2cccs2)sc(C(=O)NC2CCCCC2)c1C	-1.5	54.7*	-3.6	4.0	-0.1	7.1	0.9	.
Cc1nnc2c3ccccc3c(-c3ccc(O)cc3)nn12	-6.4	66.5*	3.0	3.7	-8.5	10.2	32.5	61.8*
O=C(CCc1nc(-c2ccc(Cl)cc2)no1)NC1CCCC1	4.4	20.5	-5.4	-6.8	.	-2.5	.	.
CC(=O)Nc1ccc(Nc2nc(C)nc3c2oc2ccccc23)cc1	14.8	24.6	-8.9	16.2	3.3	6.1	.	.
Cc1cc(C(=O)COC(=O)c2ccc[nH]c2=O)c(C)n1-c1ccccc1F	2.8	-17.4	2.8	3.7	1.1	-3.9	.	.
COc1ccc([C@H]2CC(=O)C=C(c3cccc(C(C)C)c3)C2)cc1	-2.6	14.0	30.2	.	.	.	.	.
CCCNC(=O)C(Cc1ccc(Cl)cc1)NC(=O)c1ccc(C#N)cc1 (stereo not given)	-5.4	33.5	-21.5	.	.	.	.	.
Cc1cccc2cc(CN(C(=O)c3cnccn3)C3CCCCC3)c(Cl)nc12	-4.4	84.4*	10.8	-8.1	-2.5	7.1	82.6*	36.3*
CCCCN1Cc2cc(C(=O)c3cc(OC)ccc3O)cnc2NC1=O	-7.7	30.6	4.3	1.7	-5.3	0.6	.	.
CN(C)c1ccnc2c[cH-]cc12.[Fe].c1ccc(-[c-]2[c-](-c3ccccc3)[c-](-c3ccccc3)[c-](-c3ccccc3)[c-]2-c2ccccc2)cc1 (stereo not given)	35.5	98.4*	-12.8	86.0*	11.2	31.2	77.5*	36.8*!
CCc1nc(SCC(=O)Nc2ccc(N(C)C)cc2)c2ccccc2n1	4.3	33.2	44.9	17.6	5.2	9.1	.	.
O=C1NC[C@H](c2ccccc2)OC(=O)[C@H](Cc2ccc(F)cc2)CC/C=C/C[C@H]1CC(=O)N(CCO)Cc1ccccc1	2.4	78.0*	14.8	.	.	.	68.2*	55.0*
COc1cc(/C=C/C(=O)c2ccc3c(c2)OCO3)cc(OC)c1OC	-53.2	91.2*	.	.	.	.	59.6*	38.2*
O=C(Cn1cc(C(F)(F)F)ccc1=O)N1CCc2ccccc21	-5.1	6.5	-10.9	.	.	.	.	.
CC(=O)NS(=O)(=O)c1ccc(NC(=O)c2cc3c(=O)n4ccccc4nc3s2)cc1	2.5	20.6	-11.3	4.6	-10.7	-9.7	.	.
COC(=O)Cn1c2ccc(OC)cc2c2nc3ccccc3nc21	-2.6	41.5	-11.3	-4.0	?	-14.7	.	.
COc1ccc(-c2cc(C(F)(F)F)nc(-n3ccnc3C)n2)cc1	-2.6	54.8*	6.9	-6.9	0.9	-12.7	36.2	.
COC(=O)CNC(=O)c1cc(-c2ccncc2)nc2ccc(C)cc12	-2.9	7.2	-3.0	3.7	7.5	0.7	.	.
SMILES	Beta cell apopt	Mdm2-MdmX inh	CSC inhib	SKKanGAS inh	Calb FLC	T cruzi repl	Mdm2 MdmX conf	FLuc counter
CCOC(=O)c1ccc(NC(=O)CSc2nc(N3CCOCC3)nc(N3CCOCC3)n2)cc1	-2.9	74.1*	0.9	6.6	14.4	12.1	25.1	.
O=C(CCSc1ccccc1)NC(=O)COC(=O)c1ccc(OC(F)F)cc1	1.9	-11.4	15.9	.	.	-14.6	.	.
CCN=c1scc(-c2ccccc2)n1/N=C/c1ccccn1	38.9	84.8*	28.6	-5.8	19.7	-31.4	66.2*	127.3*
Cc1c(C(=O)OCC(=O)NCCN2C(=O)CSC2=O)cccc1[N+](=O)[O-]	3.3	-8.2	.	.	.	.	.	.
COc1cc(NC(=O)c2ccno2)cc(C(=O)Nc2cccc(C(F)(F)F)c2)c1	4.1	33.9	11.3	5.9	23.5	7.2	.	.
Cc1ccc(C)c(NC(=O)COC(=O)c2ccc3ccccc3n2)c1	-2.7	10.7	.	.	.	.	.	.
COc1ccc(N=C2NN=C(c3c(C)[nH]c4ccccc34)CS2)cc1	24.4	54.0*	101.4*	?	0.2	11.4	25.9	.
Cc1noc(C)c1S(=O)(=O)Nc1ccc2c(c1)C(=O)N([C@H](C)CO)C[C@H](C)[C@@H](CN(C)S(=O)(=O)c1ccccc1)O2	1.9	-2.5	-25.8	.	.	.	.	.
COc1cc(NC(=O)C2C3CCC(O3)C2C(=O)O)cc(OC)c1 (stereo not given)	-9.9	34.0	-1.5	1.1	5.0	9.0	.	.
CC(=O)Nc1ccc(SCC(=O)c2cc(C)n(-c3ccccc3F)c2C)cc1	-0.7	72.3*	87.4*	-6.4	-13.0	11.8	81.8*	73.0*
O=[N+]([O-])c1cccc2c(N3CCCC3)ccnc12	112.1*	51.7*	-4.2	-9.9	11.2	50.8	26.2	.
O=C(N/N=C/c1cccs1)c1cccc(NC(=O)c2ccc(Cl)cc2)c1	67.2	57.0*	?	4.0	16.6	-8.2	2.9	.
Cc1cc(/C=N/n2c(COc3ccccc3)nc3ccccc3c2=O)c(O)c([N+](=O)[O-])c1	55.2	58.6*	?	17.6	-13.3	50.0	47.1*	39.6*
Clc1cccc(Nc2nc(N3CCOCC3)nc(N3CCOCC3)n2)c1	-6.0	36.7	4.5	0.5	1.0	12.8	.	.
CCOC(=O)N1CCN(C(=O)c2ccc(Cn3c(=S)[nH]c4ccc(Br)cc4c3=O)cc2)CC1	53.6	55.2*	-11.4	31.3	13.0	28.1	26.8	.
Cc1ccccc1-n1c(SCC(=O)Nc2ccccc2Cl)nc2n[nH]c(C)c2c1=N	0.9	65.8*	15.5	10.5	21.7	7.2	11.9	.
Cc1ccc(CNC(=O)CCc2nnc(Cc3ccc(-c4ccccc4)cc3)o2)o1	.	7.8	-0.1	4.6	7.5	-7.5	.	.
C(=N\n1cnnc1)/c1ccc(OCc2ccccc2)cc1	-0.7	15.4	3.9	-2.1	27.3	.	.	.
COCCNC(=O)/C(C#N)=C/C=C/c1ccccc1[N+](=O)[O-]	-24.0	52.9*	20.8	20.6	-1.1	-40.7	54.2*	22.7

Bioassay records as filed in PubChem.
